# Test results reported in ChEMBL document CHEMBL1121726, “Pyrazolopyrimidine nucleosides. 12. Synthesis and biological activity of certain pyrazolo[3,4-d]pyrimidine nucleosides related to adenosine” (1981).
# Active and inactive are the calls of the source. No cut-off for these calls is given here.
# Assays:
# [1] = test system: L1210; test: Number of mice surviving 1-5 days after 25 mg/kg administered; 1/12; assay type: functional, Mus musculus
# [2] = test system: L1210; test: In vitro inhibition of growth of L1210 mouse leukemic cells; assay type: functional; details: read-out: ID50 (the source's name)
# Method in brief: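 L1210 cells grown in static suspension culture in Fischer's medium for leukemic cells of mice, exposed to a range of test-compound concentrations. Growth rate measured over 3 days.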
# [3] = test system: L1210; test: Toxicity against L1210 leukemic cells 1-5 days after administration of 25 mg/kg of the compound; Yes; assay type: functional, organism-based; design: dose 25 mg/kg; details: Mus musculus
# Method in brief: (§1)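 Mice bearing L1210 or P388 leukemia were injected at the stated dose per injection on the listed days after tumor-cell inoculation. Host toxicity scores whether higher doses on the same schedule caused drug-induced shortening of life span: y = yes, n = no, nt = no higher dose tested.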
# [4] = test system: P388; test: Toxicity against P388 leukemic cells 1,5,9 days after administration of 100 mg/kg of the compound; Yes; details: Mus musculus
# [5] = test system: P388; test: Increase in life span of tumor P388 leukemic mice 1,5,9 days after 100 mg/kg administered
# [6] = test system: L1210; test: Increase in life span of tumor L1210 leukemic mice 1-5 days after 25 mg/kg administered; assay type: functional, Mus musculus
# Method in brief: (§2)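 Mice bearing L1210 or P388 leukemia were injected with drug at the listed dose per injection on the listed days after tumor-cell inoculation. ILS was the percentage increase in life span of treated mice over untreated tumor-bearing controls.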
# [7] = test system: L1210; test: Increase in life span of tumor L1210 leukemic mice 1-9 days after 3.12 mg/kg administered; assay type: functional, Mus musculus; method in brief: as §2
# [8] = test system: P388; test: Toxicity against P388 leukemic cells 1-9 days after administration of 3 mg/kg of the compound; Yes; assay type: functional, organism-based; design: dose 3 mg/kg; details: Mus musculus; method in brief: as §1
# [9] = test system: L1210; test: Toxicity against L1210 leukemic cells 1-9 days after administration of 3.12 mg/kg of the compound; Yes; assay type: functional, organism-based; design: dose 3.12 mg/kg; details: Mus musculus; method in brief: as §1
# [10] = test system: P388; test: Increase in life span of tumor P388 leukemic mice 1-9 days after 3 mg/kg administered; assay type: functional, Mus musculus; method in brief: as §2
# [11] = test system: L1210; test: Increase in life span of tumor L1210 leukemic mice 1-5 day after 200 mg/kg administered; assay type: functional, Mus musculus; method in brief: as §2
# [12] = test system: L1210; test: Toxicity against L1210 leukemic cells 1-5 days after administration of 200 mg/kg of the compound; Yes; assay type: functional, organism-based; design: dose 200 mg/kg; details: Mus musculus; method in brief: as §1
# [13] = test system: L1210; test: Toxicity against L1210 leukemic cells 1-5 days after administration of 400 mg/kg of the compound; nt= No higher dose tested; assay type: functional, organism-based; design: dose 400 mg/kg; details: Mus musculus; method in brief: as §1
# [14] = test system: L1210; test: Increase in life span of tumor L1210 leukemic mice 1-5 days after 400 mg/kg administered; assay type: functional, Mus musculus; method in brief: as §2
# [15] = test system: L1210; test: […] against L1210 leukemic cells 1-5 days after administration of 200 mg/kg of the compound; Yes; assay type: functional, organism-based; design: dose 200 mg/kg; details: Mus musculus
# [16] = test system: L1210; test: Increase in life span of tumor L1210 leukemic mice 1-5 days after 200 mg/kg administered; assay type: functional, Mus musculus; details: Mus musculus, L1210; method in brief: as §2
# [17] = test system: L1210; test: Increase in life span of tumor L1210 leukemic mice 1-5 days after 100 mg/kg administered; assay type: functional; details: Mus musculus; method in brief: as §2
# [18] = test system: L1210; test: […] against L1210 leukemic cells 1-5 days after administration of 100 mg/kg of the compound; Yes; assay type: functional, organism-based; design: dose 100 mg/kg; details: Mus musculus
# [19] = test system: L1210; test: Increase in life span of tumor L1210 leukemic mice 1-9 days after 400 mg/kg administered; assay type: functional, Mus musculus; method in brief: as §2
# [20] = test system: L1210; test: Toxicity against L1210 leukemic cells 1-9 days after administration of 400 mg/kg of the compound; No higher dose tested; assay type: functional, organism-based; design: dose 400 mg/kg; details: Mus musculus; method in brief: as §1
# [21] = test system: L1210; test: […] against L1210 leukemic cells 1-5 days after administration of 400 mg/kg of the compound; No higher dose tested; assay type: functional, organism-based; design: dose 400 mg/kg; details: Mus musculus
# [22] = test system: L1210; test: Increase in life span of tumor L1210 leukemic mice 1-5 day after 400 mg/kg administered; assay type: functional, Mus musculus; method in brief: as §2
# [23] = test system: L1210; test: Toxicity against L1210 leukemic cells 1-9 days after administration of 200 mg/kg of the compound; Yes; assay type: functional, organism-based; design: dose 200 mg/kg; details: Mus musculus; method in brief: as §1
# [24] = test system: L1210; test: Increase in life span of tumor L1210 leukemic mice 1-9 day after 200 mg/kg administered; assay type: functional, Mus musculus; method in brief: as §2
# [25] = test system: L1210; test: Toxicity against L1210 leukemic cells 1-5 days after administration of 50 mg/kg of the compound; Yes; assay type: functional, organism-based; design: dose 50 mg/kg; details: Mus musculus; method in brief: as §1
# [26] = test system: L1210; test: Increase in life span of tumor L1210 leukemic mice 1-5 days after 50 mg/kg administered; assay type: functional, Mus musculus; method in brief: as §2
smiles,measurement,setting,value
N/C(=N\O)c1nn(C2O[C@H](CO)[C@@H](O)[C@H]2O)c2ncnc(N)c12 (some centres undefined),Cures,[1],1
same,IC50,[2],0.18 µM
same,Toxicity,[3],Active
same,Toxicity,[4],Active
same,ILS,[5],33
same,ILS,[6],78
NC(=S)c1nn(C2O[C@H](CO)[C@@H](O)[C@H]2O)c2ncnc(N)c12 (some centres undefined),ILS,[7],46
same,Toxicity,[8],Active
same,Toxicity,[9],Active
same,ILS,[10],34
CSc1ncnc2c1cnn2C1O[C@H](CO)[C@@H](O)[C@H]1O (some centres undefined),IC50,[2],9 µM
same,ILS,[11],19
same,Toxicity,[12],Active
O=c1[nH]cnc2c1cnn2[C@@H]1O[C@H](CO)[C@@H](O)[C@H]1O,Toxicity,[13],No higher dose tested
same,ILS,[14],2
O=[N+]([O-])c1ccc(CSc2ncnc3c2cnn3C2O[C@H](CO)[C@@H](O)[C@H]2O)cc1 (some centres undefined),Toxicity,[15],Active
same,ILS at 200 mg/kg,[16],1%
C=CCSc1ncnc2c1cnn2C1O[C@H](CO)[C@@H](O)[C@H]1O (some centres undefined),ILS at 100 mg/kg,[17],2%
same,Toxicity,[18],Active
OC[C@H]1OC(n2ncc3c(NCc4ccco4)ncnc32)[C@H](O)[C@@H]1O (some centres undefined),ILS,[19],6
same,IC50,[2],> 100 µM
same,Toxicity,[20],No higher dose tested
COc1ncnc2c1cnn2C1O[C@H](CO)[C@@H](O)[C@H]1O (some centres undefined),Toxicity,[21],No higher dose tested
same,ILS,[22],12
OC[C@H]1OC(n2ncc3cncnc32)[C@H](O)[C@@H]1O (some centres undefined),Toxicity,[23],Active
same,ILS,[24],-3
same,IC50,[2],> 100 µM
OC[C@H]1OC(n2ncc3c(NCc4ccccc4)ncnc32)[C@H](O)[C@@H]1O (some centres undefined),Toxicity,[3],Active
same,ILS,[6],3
CNc1ncnc2c1cnn2C1O[C@H](CO)[C@@H](O)[C@H]1O (some centres undefined),IC50,[2],> 100 µM
same,Toxicity,[25],Active
same,ILS,[26],4
COC(=N)c1nn(C2O[C@H](CO)[C@@H](O)[C@H]2O)c2ncnc(N)c12 (some centres undefined),Toxicity,[13],No higher dose tested
same,ILS,[14],64
